{"source": "ChEMBL document CHEMBL3102740", "about": "“Antcamphins A-L, ergostanoids from Antrodia camphorata” (J Nat Prod, 2014)", "key": {"Hs68": {"test_system": "Hs68", "test": "Cytotoxicity against human HS68 cells at 25 to 200 uM after 48 hrs by SRB assay", "type": "cell-based", "conditions": "hs68, 48 h", "summary_of_the_method": "(§1)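 Cells exposed to each compound for 48 h; growth measured by sulforhodamine B staining. Compounds dissolved in DMSO, then diluted into growth medium. Cisplatin served as positive control. IC50 values derived from the SRB read-out.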"}, "MDA-MB-231": {"test_system": "MDA-MB-231", "test": "Cytotoxicity against human MDA-MB-231 cells after 48 hrs by SRB assay", "type": "functional, cell-based", "conditions": "MDA-MB-231, 48 h", "summary_of_the_method": "as §1"}, "A549": {"test_system": "A549", "test": "Cytotoxicity against human A549 cells after 48 hrs by SRB assay", "type": "functional, cell-based", "conditions": "A549, 48 h", "summary_of_the_method": "as §1"}}}
{"smiles": "C=C(CC[C@@H](C)[C@H]1CC[C@H]2C3=C(C(=O)C[C@]12C)[C@@]1(C)CC[C@@H](O)[C@](C)(O)[C@@H]1C[C@@H]3O)[C@@H](C)C(=O)O", "values": [{"measurement": "Activity", "setting": "Hs68", "value": "Non-toxic"}]}
{"smiles": "C[C@@H]1[C@H](O)CC[C@]2(C)C3=C(C(=O)C[C@@H]12)[C@@H]1CC[C@H]([C@H](C)CCO)[C@@]1(C)[C@@H](O)C3=O", "values": [{"measurement": "Activity", "setting": "Hs68", "value": "Non-toxic"}]}
{"smiles": "CC(=O)CC[C@@H](C)[C@H]1CC[C@H]2C3=C(C(=O)C[C@]12C)[C@@]1(C)CCC(=O)[C@@H](C)[C@@H]1CC3=O", "values": [{"measurement": "IC50", "setting": "MDA-MB-231", "value": 45.5, "unit": "µM"}, {"measurement": "Activity", "setting": "Hs68", "value": "Non-toxic"}, {"measurement": "IC50", "setting": "A549", "value": 65.9, "unit": "µM"}]}
{"smiles": "C/C(C=O)=C(/C)CC[C@@H](C)[C@H]1CC[C@H]2C3=C(C(=O)C[C@]12C)[C@@]1(C)CCC(=O)[C@@H](C)[C@@H]1CC3", "values": [{"measurement": "Activity", "setting": "Hs68", "value": "Non-toxic"}]}
{"smiles": "C/C(C=O)=C(\\C)CC[C@@H](C)[C@H]1CC[C@H]2C3=C(C(=O)C[C@]12C)[C@@]1(C)CCC(=O)[C@@H](C)[C@@H]1CC3", "values": [{"measurement": "Activity", "setting": "Hs68", "value": "Non-toxic"}]}
{"smiles": "C=C(CC[C@@H](C)[C@H]1CC[C@H]2C3=C(C(=O)C[C@]12C)[C@@]1(C)CCC(=O)[C@](C)(O)[C@@H]1C[C@@H]3O)[C@H](C)C(=O)O", "values": [{"measurement": "IC50", "setting": "MDA-MB-231", "value": 58.6, "unit": "µM"}, {"measurement": "Activity", "setting": "Hs68", "value": "Non-toxic"}, {"measurement": "IC50", "setting": "A549", "value": 80.2, "unit": "µM"}]}
{"smiles": "C=C(CC[C@@H](C)[C@H]1CC[C@H]2C3=C(C(=O)C[C@]12C)[C@@]1(C)CCC(=O)[C@](C)(O)[C@@H]1C[C@@H]3O)[C@@H](C)C(=O)O", "values": [{"measurement": "IC50", "setting": "MDA-MB-231", "value": 67.2, "unit": "µM"}, {"measurement": "Activity", "setting": "Hs68", "value": "Non-toxic"}, {"measurement": "IC50", "setting": "A549", "value": 66.3, "unit": "µM"}]}
{"smiles": "C=C(CC[C@@H](C)[C@H]1CC[C@H]2C3=C(C(=O)C[C@]12C)[C@@]1(C)CCC(=O)[C@](C)(O)[C@@H]1C[C@@H]3O)[C@H](C)C(=O)OC", "values": [{"measurement": "IC50", "setting": "MDA-MB-231", "value": 76.8, "unit": "µM"}, {"measurement": "Activity", "setting": "Hs68", "value": "Non-toxic"}, {"measurement": "IC50", "setting": "A549", "value": 73.2, "unit": "µM"}]}
{"smiles": "C=C(CC[C@@H](C)[C@H]1CC[C@H]2C3=C(C(=O)C[C@]12C)[C@@]1(C)CCC(=O)[C@](C)(O)[C@@H]1C[C@@H]3O)[C@@H](C)C(=O)OC", "values": [{"measurement": "IC50", "setting": "MDA-MB-231", "value": 71.5, "unit": "µM"}, {"measurement": "Activity", "setting": "Hs68", "value": "Non-toxic"}, {"measurement": "IC50", "setting": "A549", "value": 93.2, "unit": "µM"}]}
{"smiles": "C=C(CC[C@@H](C)[C@H]1CC[C@H]2C3=C(C(=O)[C@H](O)[C@]12C)[C@@]1(C)CCC(=O)[C@@H](C)[C@@H]1CC3=O)[C@@H](C)C(=O)O", "values": [{"measurement": "Activity", "setting": "Hs68", "value": "Non-toxic"}]}
{"smiles": "C=C(CC[C@@H](C)[C@H]1CC[C@H]2C3=C(C(=O)[C@H](O)[C@]12C)[C@@]1(C)CCC(=O)[C@@H](C)[C@@H]1CC3=O)[C@H](C)C(=O)O", "values": [{"measurement": "IC50", "setting": "MDA-MB-231", "value": 71.3, "unit": "µM"}, {"measurement": "Activity", "setting": "Hs68", "value": "Non-toxic"}, {"measurement": "IC50", "setting": "A549", "value": 84.4, "unit": "µM"}]}
{"smiles": "C=C(CC[C@@H](C)[C@H]1CC[C@H]2C3=C(C(=O)C[C@]12C)[C@@]1(C)CC[C@H](O)[C@@H](C)[C@@H]1C[C@@H]3O)[C@H](C)C(=O)O", "values": [{"measurement": "Activity", "setting": "Hs68", "value": "Non-toxic"}]}
{"smiles": "C=C(CC[C@@H](C)[C@H]1CC[C@H]2C3=C(C(=O)C[C@]12C)[C@@]1(C)CC[C@H](O)[C@@H](C)[C@@H]1C[C@@H]3O)[C@@H](C)C(=O)O", "values": [{"measurement": "Activity", "setting": "Hs68", "value": "Non-toxic"}]}
{"smiles": "C=C(CC[C@@H](C)[C@H]1CC[C@H]2C3=C(C(=O)[C@H](O)[C@]12C)[C@@]1(C)CC[C@@H](O)[C@@H](C)[C@@H]1CC3=O)[C@@H](C)C(=O)O", "values": [{"measurement": "IC50", "setting": "MDA-MB-231", "value": 23.7, "unit": "µM"}, {"measurement": "Activity", "setting": "Hs68", "value": "Non-toxic"}, {"measurement": "IC50", "setting": "A549", "value": 22, "unit": "µM"}]}
{"smiles": "C=C(CC[C@@H](C)[C@H]1CC[C@H]2C3=C(C(=O)[C@H](O)[C@]12C)[C@@]1(C)CC[C@@H](O)[C@@H](C)[C@@H]1CC3=O)[C@H](C)C(=O)O", "values": [{"measurement": "IC50", "setting": "MDA-MB-231", "value": 38.6, "unit": "µM"}, {"measurement": "Activity", "setting": "Hs68", "value": "Non-toxic"}, {"measurement": "IC50", "setting": "A549", "value": 32.8, "unit": "µM"}]}
{"smiles": "C=C(CC[C@@H](C)[C@H]1CC[C@H]2C3=C(C(=O)C[C@]12C)[C@@]1(C)CCC(=O)[C@@H](C)[C@@H]1CC3=O)[C@@H](C)C(=O)O", "values": [{"measurement": "IC50", "setting": "MDA-MB-231", "value": 33.4, "unit": "µM"}, {"measurement": "Activity", "setting": "Hs68", "value": "Non-toxic"}, {"measurement": "IC50", "setting": "A549", "value": 41.4, "unit": "µM"}]}
{"smiles": "C=C(CC[C@@H](C)[C@H]1CC[C@H]2C3=C(C(=O)C[C@]12C)[C@@]1(C)CCC(=O)[C@@H](C)[C@@H]1C[C@@H]3O)[C@H](C)C(=O)O", "values": [{"measurement": "IC50", "setting": "MDA-MB-231", "value": 74.2, "unit": "µM"}, {"measurement": "Activity", "setting": "Hs68", "value": "Non-toxic"}, {"measurement": "IC50", "setting": "A549", "value": 76.2, "unit": "µM"}]}
{"smiles": "C=C(CC[C@@H](C)[C@H]1CC[C@H]2C3=C(C(=O)C[C@]12C)[C@@]1(C)CCC(=O)[C@@H](C)[C@@H]1C[C@@H]3O)[C@@H](C)C(=O)O", "values": [{"measurement": "IC50", "setting": "MDA-MB-231", "value": 25.1, "unit": "µM"}, {"measurement": "Activity", "setting": "Hs68", "value": "Non-toxic"}, {"measurement": "IC50", "setting": "A549", "value": 33.1, "unit": "µM"}]}
{"smiles": "C=C(CC[C@@H](C)[C@H]1CC[C@H]2C3=C(C(=O)C[C@]12C)[C@@]1(C)CC[C@@H](O)[C@](C)(O)[C@@H]1C[C@@H]3O)[C@H](C)C(=O)O", "values": [{"measurement": "Activity", "setting": "Hs68", "value": "Non-toxic"}]}
{"smiles": "C=C(CC[C@@H](C)[C@H]1CC=C2C3=C(C(=O)C[C@@]21C)[C@@]1(C)CCC(=O)[C@@H](C)[C@@H]1C[C@@H]3O)C(C)C(=O)O", "note": "(some centres not stated)", "values": [{"measurement": "IC50", "setting": "MDA-MB-231", "value": 31.6, "unit": "µM"}, {"measurement": "Activity", "setting": "Hs68", "value": "Non-toxic"}, {"measurement": "IC50", "setting": "A549", "value": 40.6, "unit": "µM"}]}
{"smiles": "C=C(CC[C@@H](C(=O)O)[C@H]1C[C@H](O)[C@@]2(C)C3=CC[C@H]4C(C)(C)[C@@H](O)CC[C@]4(C)C3=CC[C@]12C)C(C)C", "values": [{"measurement": "Activity", "setting": "Hs68", "value": "Non-toxic"}]}
{"smiles": "C=C(CC[C@@H](C(=O)O)[C@H]1C[C@H](O)[C@@]2(C)C3=CC[C@H]4C(C)(C)C(=O)CC[C@]4(C)C3=CC[C@]12C)C(C)C", "values": [{"measurement": "Activity", "setting": "Hs68", "value": "Non-toxic"}]}
{"smiles": "C=C(CC[C@@H](C(=O)O)[C@H]1C[C@H](OC(C)=O)[C@@]2(C)C3=CC[C@H]4C(C)(C)[C@@H](O)CC[C@]4(C)C3=CC[C@]12C)C(C)C", "values": [{"measurement": "Activity", "setting": "Hs68", "value": "Non-toxic"}]}
{"smiles": "C=C(CC[C@@H](C)[C@H]1CC[C@H]2C3=C(C(=O)C[C@]12C)[C@@]1(C)CCC(=O)[C@@H](C)[C@@H]1CC3)C(C)C(=O)O", "note": "(some centres not stated) [ANTCIN A]", "values": [{"measurement": "IC50", "setting": "MDA-MB-231", "value": 29.6, "unit": "µM"}, {"measurement": "Activity", "setting": "Hs68", "value": "Non-toxic"}, {"measurement": "IC50", "setting": "A549", "value": 39.4, "unit": "µM"}]}
{"smiles": "C=C(CC[C@@H](C)[C@H]1CC[C@H]2C3=C(C(=O)C[C@]12C)[C@@]1(C)CCC(=O)[C@@H](C)[C@@H]1CC3=O)[C@H](C)C(=O)O", "note": "[ANTCIN B]", "values": [{"measurement": "IC50", "setting": "MDA-MB-231", "value": 44, "unit": "µM"}, {"measurement": "Activity", "setting": "Hs68", "value": "Non-toxic"}, {"measurement": "IC50", "setting": "A549", "value": 57.4, "unit": "µM"}]}
{"smiles": "C=C(CC[C@@H](C)[C@H]1CC[C@H]2C3=C(C(=O)[C@H](O)[C@]12C)[C@@]1(C)CC[C@@H](O)[C@@H](C)[C@@H]1C[C@@H]3O)C(C)C(=O)O", "note": "(some centres not stated) [CAMPHORATIN A]", "values": [{"measurement": "IC50", "setting": "MDA-MB-231", "value": 93.5, "unit": "µM"}, {"measurement": "Activity", "setting": "Hs68", "value": "Non-toxic"}, {"measurement": "IC50", "setting": "A549", "value": 92.1, "unit": "µM"}]}
{"smiles": "C=C(CC[C@@H](C)[C@H]1CC[C@H]2C3=C(C(=O)C[C@]12C)[C@@]1(C)CC[C@@H](O)[C@](C)(O)[C@@H]1CC3=O)C(C)C(=O)O", "note": "(some centres not stated) [CAMPHORATIN C]", "values": [{"measurement": "IC50", "setting": "MDA-MB-231", "value": 62.8, "unit": "µM"}, {"measurement": "Activity", "setting": "Hs68", "value": "Non-toxic"}, {"measurement": "IC50", "setting": "A549", "value": 48.8, "unit": "µM"}]}
{"smiles": "C=C(CC[C@@H](C(=O)O)[C@H]1CC[C@@]2(C)C3=CC[C@H]4C(C)(C)[C@@H](O)CC[C@]4(C)C3=CC[C@]12C)C(C)C", "note": "[DEHYDROEBURICOIC ACID]", "values": [{"measurement": "Activity", "setting": "Hs68", "value": "Non-toxic"}]}
{"smiles": "C=C(CC[C@@H](C(=O)O)[C@H]1CC[C@@]2(C)C3=C(CC[C@]12C)[C@@]1(C)CC[C@H](O)C(C)(C)[C@@H]1CC3)C(C)C", "note": "[EBURICOIC ACID]", "values": [{"measurement": "Activity", "setting": "Hs68", "value": "Non-toxic"}]}
{"smiles": "C=C(CC[C@@H](C(=O)O)[C@H]1C[C@H](O)[C@@]2(C)C3=C(CC[C@]12C)[C@@]1(C)CC[C@H](O)C(C)(C)[C@@H]1CC3)C(C)C", "note": "[SULFURENIC ACID]", "values": [{"measurement": "Activity", "setting": "Hs68", "value": "Non-toxic"}]}
